The target in one data set is Glutamate NMDA receptor. As to the kind of experiment: Inhibition of [3H]glycine binding to NMDA receptor in rat brain membranes. In kind it is cell membranes. In outline: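 [3H]glycine displaced from rat hippocampal membranes in presence of 10 µM glutamic acid; 4-5 inhibitor concentrations giving 20-90% inhibition of specific binding; Ki derived; number of experiments given per value.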

The subject of a further data set is L cells. As to the kind of experiment: Cytotoxicity against mouse fibroblast L(tk-) cells transfected with human NMDA using LDH assay. The settings on record: L929. The format is functional, cell-based. Summed up:
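Mouse L(tk-) fibroblast clone L12-G10 co-transfected with dexamethasone-inducible human NR1a/NR2A; seeded 15 × 10^3 cells/well, grown overnight, then receptor expression induced with 4 µM dexamethasone in Mg2+-free medium with 5% FCS (supplies glutamate and glycine) and 50 mM KCl. Compounds added at increasing, trypan-blue-verified nontoxic concentrations for 24 h. Cell death read as LDH release (INT formazan, 490 nm) relative to total LDH; four-parameter logistic fit for IC50.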

The subject of data set [1] is Mus musculus. As to the kind of experiment: Protection of mice against maximal e-shock at 30 mg/kg. In kind it is functional. In outline: (§1)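 Male Swiss mice, 10 per dose, dosed intraperitoneally (vehicle 8 parts DMSO, 10 parts H2O); doses spanned 0.3-100 mg/kg depending on compound. Maximal electroshock applied 30 or 60 min later; tonic hind limb extension scored as unprotected. Dose-response fitted to a hyperbolic function giving ID50.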

The next data set has as its target D(2) dopamine receptor (Rattus norvegicus, UniProt P61169). As to the kind of experiment: Displacement of [3H]raclopride from dopamine receptor D2 in rat striatal membrane. The format is cell membranes, Striatum. On the technique in general: Loss of bound radioactivity is the signal in a displacement assay; it reports binding, not function.
Data set [2] deals with Rattus norvegicus. As to the kind of experiment: Effect on brain tissue level after 6 min at 5 mg/kg, iv. As to conditions: in vivo, 0.1 h. In kind it is ADME, organism-based, Wistar. More on the design: dose 5 mg/kg, route intravenous. Summed up:
(§2)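 Male Wistar rats given 5 mg/kg intravenously; plasma and brain tissue levels measured at 6 min and 1 h, n = 3 per time; brain expressed as µmol/kg.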

The subject of data set [3] is Rattus norvegicus. As to the kind of experiment: Effect on brain tissue level after 1h at 5 mg/kg, iv. In kind it is ADME, organism-based, Wistar. On the set-up: dose 5 mg/kg, route intravenous. As to conditions: in vivo. In outline: as §2
Data set [4] deals with Mus musculus. As to the kind of experiment: Protection of mice against maximal e-shock at 0.7 mg/kg. In kind it is functional. Summed up: as §1
Data set [5] relates to Mus musculus. Nature of the data set: Protection of mice against maximal e-shock after 30 min at 43 mg/kg. The format is functional. In outline:
as §1

For data set [6], the system named is Rattus norvegicus. Nature of the data set: Effect on brain tissue level after 1h at 10 mg/kg, iv. The format is ADME, organism-based, Wistar. More on the design: dose 10 mg/kg, route intravenous. The settings on record: in vivo. In outline: (§3)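 Male Wistar rats given 10 mg/kg intravenously; plasma and brain tissue levels measured 6 min (n = 3) and 1 h (n = 3) after dosing; brain expressed as µmol/kg.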

The subject of data set [7] is Rattus norvegicus. Nature of the data set: Effect on brain tissue level after 6 min at 10mg/kg, iv. In kind it is ADME, organism-based, Wistar. The settings on record: in vivo, 0.1 h. Summed up:
as §3

Data set [8] deals with Mus musculus. Nature of the data set: Protection of mice against maximal e-shock after 30 min at 15.5 mg/kg. The format is functional. In outline:
as §1

Data set [9] concerns Mus musculus. As to the kind of experiment: Protection of mice against maximal e-shock after 60 min at 13.5 mg/kg. In kind it is functional. Summed up:
as §1

Molecules are shown by their SMILES. Bounds are passed on as bounds.

The results in this text go back to ChEMBL document CHEMBL1149380, “Synthesis of thieno[2,3-b]pyridinones acting as cytoprotectants and as inhibitors of [3H]glycine binding to the N-methyl-D-aspartate (NMDA) receptor” (J Med Chem, 2006).

Chain of D(2) dopamine receptor (P61169 whole entry): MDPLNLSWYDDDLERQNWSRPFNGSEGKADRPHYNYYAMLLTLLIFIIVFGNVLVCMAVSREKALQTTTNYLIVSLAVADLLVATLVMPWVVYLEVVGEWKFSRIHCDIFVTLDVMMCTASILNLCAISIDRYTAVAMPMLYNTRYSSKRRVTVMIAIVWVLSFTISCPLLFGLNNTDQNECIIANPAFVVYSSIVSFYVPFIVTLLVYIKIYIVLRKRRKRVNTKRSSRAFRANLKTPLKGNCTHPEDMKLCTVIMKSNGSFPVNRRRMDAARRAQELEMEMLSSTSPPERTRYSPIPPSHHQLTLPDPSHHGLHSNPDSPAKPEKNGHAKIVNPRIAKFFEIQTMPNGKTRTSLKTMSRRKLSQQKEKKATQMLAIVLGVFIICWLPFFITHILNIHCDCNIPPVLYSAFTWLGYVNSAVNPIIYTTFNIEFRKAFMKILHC

In the case of `CC(C)c1c(Cl)sc2nc(O)c(-c3ccccc3)c(O)c12`, on Glutamate NMDA receptor, the Ki (usually a dissociation constant, usually derived from enzyme kinetics or from competition with a known ligand) was found to be 6.6 nM.

Molecule `CCC(C)c1c(Cl)sc2nc(O)c(-c3ccccc3)c(O)c12` (centres undefined) had a Ki on Glutamate NMDA receptor of 5.8 nM.

For `Cc1c(Br)sc2nc(O)c(-c3ccccc3)c(O)c12`, on Glutamate NMDA receptor, the affinity, expressed as Ki, was 390 nM.

Consider `CCc1csc2nc(O)c(-c3cccc(Oc4ccccc4)c3)c(O)c12`, for which, in the data set with L cells, the IC50 (commonly the concentration at which inhibition is half-maximal) was > 50000 nM. This molecule also displayed a Ki on Glutamate NMDA receptor of 179 nM.

`COCc1c(Cl)sc2nc(O)c(-c3cccc(Oc4ccccc4)c3)c(O)c12` yielded an IC50 in the data set on L cells of 15700 nM. On Glutamate NMDA receptor, this molecule came in with a Ki of 1.6 nM. In the data set on Mus musculus [1], the Activity was 30%.

`Oc1nc2sc(Br)cc2c(O)c1-c1ccccc1` registered a Ki on Glutamate NMDA receptor of 1770 nM.

In turn, `Oc1nc2sccc2c(O)c1-c1cccc(Oc2ccccc2)c1` registered an IC50 in the data set on L cells of 89200 nM. On Glutamate NMDA receptor, the Ki was determined as 368 nM.

Consider `CCc1cc2c(O)c(-c3ccccc3)c(O)nc2s1`, for which, at Glutamate NMDA receptor, the Ki was determined as 3100 nM.

Turning to `CCC(C)c1csc2nc(O)c(-c3ccccc3)c(O)c12` (centres undefined), affinity at Glutamate NMDA receptor was put at a Ki of 940 nM.

As to `Oc1nc2scc(C3CC3)c2c(O)c1-c1ccccc1`, on Glutamate NMDA receptor, affinity was put at a Ki of 4750 nM.

With `CCC(C)c1csc2nc(O)c(-c3cccc(Oc4ccccc4)c3)c(O)c12` (centres undefined), in the data set on L cells, the IC50 was > 50000 nM. The molecule further had a Ki on Glutamate NMDA receptor of 96 nM.

Consider `Oc1nc2sc(Cl)c(C3CC3)c2c(O)c1-c1ccccc1`, for which the affinity on Glutamate NMDA receptor corresponds to a Ki of 58 nM.

Turning to `CC1=C(CN)SC2NC(=O)C(c3cccc(Oc4ccccc4)c3)=C(O)C12` (centres undefined), at Glutamate NMDA receptor, the Ki was 1980 nM.

On Glutamate NMDA receptor, `Oc1nc2sc3c(c2c(O)c1-c1ccccc1)CCCC3` showed a Ki of 4300 nM.

For `NCCc1c(Cl)sc2[nH]c(=O)c(-c3cccc(Oc4ccccc4)c3)c(O)c12`, the IC50 at D(2) dopamine receptor is > 30000 nM. Moreover, at Glutamate NMDA receptor, the Ki was 16500 nM.

As to `Oc1nc2sc3c(c2c(O)c1-c1cccs1)CCCC3`, at Glutamate NMDA receptor, the affinity corresponds to a Ki of 23100 nM.

At Glutamate NMDA receptor, `O=c1[nH]c2ccccc2c(O)c1-c1ccccc1` came in with a Ki of 12200 nM.

At Glutamate NMDA receptor, `Oc1nc2ccsc2c(O)c1-c1ccccc1` displayed a Ki of 97500 nM.

In turn, `Oc1nc2sc3c(c2c(O)c1-c1cccc(Oc2ccccc2)c1)CCC3` gave a Ki on Glutamate NMDA receptor of 118 nM.

At Glutamate NMDA receptor, `CCc1c(Cl)sc2nc(O)c(-c3ccccc3)c(O)c12` displayed an inhibition constant (Ki) of 8.9 nM.

Take `CC(C)c1csc2nc(O)c(-c3ccccc3)c(O)c12`: the Ki at Glutamate NMDA receptor came out at 1530 nM.

As for `CC(C)c1c(Cl)sc2nc(S)c(-c3ccccc3)c(O)c12`, the Ki on Glutamate NMDA receptor was found to be 890 nM.

At Glutamate NMDA receptor, `Oc1nc2cscc2c(O)c1-c1ccccc1` showed a Ki of 26000 nM.

In the case of `O=c1[nH]c2cc(Cl)ccc2c(O)c1-c1cccc(Oc2ccccc2)c1`, the brain level was 5.5 µmol/kg with Rattus norvegicus [2] and 1.4 µmol/kg with Rattus norvegicus [3]. This molecule had an inhibitory constant (Ki) at Glutamate NMDA receptor of 1.4 nM. This molecule had an Activity with Mus musculus [4] of 50%.

The molecule `CCC(C)c1c(Cl)sc2nc(O)c(-c3cccc(Oc4ccccc4)c3)c(O)c12` (centres undefined) yielded an IC50 with L cells of 7900 nM. For the same molecule, the Ki at Glutamate NMDA receptor was 2 nM.

On Glutamate NMDA receptor, `Cc1cc2c(O)c(-c3ccccc3)c(O)nc2s1` gave a Ki of 9500 nM.

At Glutamate NMDA receptor, `Cc1csc2nc(O)c(-c3cccs3)c(O)c12` displayed a Ki of 34000 nM.

`Cc1cc2c(O)c(-c3cccs3)c(O)nc2s1`: the Ki at Glutamate NMDA receptor stood at 22700 nM.

With `Oc1nc2sc(Cl)c(C3CC3)c2c(O)c1-c1cccc(Oc2ccccc2)c1`, affinity on Glutamate NMDA receptor was put at a Ki of 9.5 nM.

For `CC(C)(C)c1c(Cl)sc2nc(O)c(-c3cccc(Oc4ccccc4)c3)c(O)c12`, in the data set with L cells, the IC50 is 15500 nM. This molecule showed a Ki at Glutamate NMDA receptor of 3.3 nM.

Take `Cc1c(Cl)sc2nc(O)c(-c3ccccc3)c(O)c12`: the affinity on Glutamate NMDA receptor, expressed as Ki, was 267 nM.

For `Oc1nc2sc3c(c2c(O)c1-c1cccc(Oc2ccccc2)c1)CCCC3`, the half-maximal inhibitory concentration (IC50) in the data set on L cells was > 30000 nM. On Glutamate NMDA receptor, the Ki turned out to be 392 nM.

Molecule `CC(C)c1c(Cl)sc2nc(O)c(-c3cccc(Oc4ccccc4)c3)c(O)c12` yielded an IC50 with L cells of 5200 nM. The affinity on Glutamate NMDA receptor corresponds to a Ki of 1.46 nM. Also, the Activity with Mus musculus [5] worked out at 50%. Further, the brain level in the data set on Rattus norvegicus [6] stood at 0.28 µmol/kg; in the data set on Rattus norvegicus [7], 3.5 µmol/kg.

On to `Oc1nc2sc(Cl)c(C3CCCCC3)c2c(O)c1-c1cccc(Oc2ccccc2)c1`, for which the IC50 with L cells is > 50000 nM. Moreover, the Ki on Glutamate NMDA receptor was > 30000 nM.

`Cc1sc2nc(O)c(-c3ccccc3)c(O)c2c1C` showed a Ki at Glutamate NMDA receptor of 1270 nM.

Regarding `CCc1c(Cl)sc2nc(O)c(-c3cccc(Oc4ccccc4)c3)c(O)c12`, the Activity in the data set with Mus musculus [8] and with Mus musculus [9] was 50% throughout. In addition, at Glutamate NMDA receptor, the affinity, expressed as Ki, was 1.11 nM.

`Cc1c(Cl)sc2nc(O)c(-c3cccc(Oc4ccccc4)c3)c(O)c12`: the IC50 in the data set on L cells was > 200000 nM. The Ki at Glutamate NMDA receptor stood at 23 nM.

On Glutamate NMDA receptor, `CC(C)c1c(Cl)sc2nc(S)c(-c3cccc(Oc4ccccc4)c3)c(O)c12` registered a Ki of 139 nM.

Molecule `COCc1csc2nc(O)c(-c3cccc(Oc4ccccc4)c3)c(O)c12` registered an IC50 with L cells of 55800 nM. This molecule gave a Ki on Glutamate NMDA receptor of 36 nM.

Consider `Cc1csc2nc(O)c(-c3ccccc3)c(O)c12`, for which the affinity at Glutamate NMDA receptor corresponds to a Ki of 8300 nM.

With `NCCc1c(Cl)sc2nc(O)c(-c3ccccc3)c(O)c12`, on D(2) dopamine receptor, the IC50 is > 10000 nM. This molecule had a Ki on Glutamate NMDA receptor of 4550 nM.

Consider `CCc1c(Br)sc2nc(O)c(-c3ccccc3)c(O)c12`, for which the Ki on Glutamate NMDA receptor was determined as 10.5 nM.

Molecule `O=c1[nH]c2cc(Cl)ccc2c(O)c1-c1ccccc1` had a Ki on Glutamate NMDA receptor of 151 nM.

Molecule `OCc1c(Cl)sc2nc(O)c(-c3cccc(Oc4ccccc4)c3)c(O)c12` came in with a Ki at Glutamate NMDA receptor of 69 nM.

Molecule `Oc1nc2sc(Cl)cc2c(O)c1-c1cccc(Oc2ccccc2)c1` came in with an IC50 in the data set with L cells of 15400 nM. In addition, affinity at Glutamate NMDA receptor was put at a Ki of 16.6 nM. Also, the Activity in the data set on Mus musculus [1] is 10%.

Regarding `CCCCCCc1c(Cl)sc2nc(O)c(-c3cccc(Oc4ccccc4)c3)c(O)c12`, the IC50 with L cells is > 50000 nM. This molecule also came in with a Ki on Glutamate NMDA receptor of 80 nM.

At Glutamate NMDA receptor, `Oc1nc2sccc2c(O)c1-c1ccccc1` showed an inhibitory constant (Ki) of 16400 nM.

For the molecule `Cc1csc2nc(O)c(-c3cccc(Oc4ccccc4)c3)c(O)c12`, the IC50 in the data set on L cells was > 250000 nM. The same molecule gave a Ki at Glutamate NMDA receptor of 330 nM.

`CCc1csc2nc(O)c(-c3ccccc3)c(O)c12`: the Ki at Glutamate NMDA receptor came to 530 nM.

The molecule `CCCc1c(Cl)sc2nc(O)c(-c3cccc(Oc4ccccc4)c3)c(O)c12` had an IC50 in the data set with L cells of 15900 nM. The molecule also came in with a Ki at Glutamate NMDA receptor of 4.12 nM.

As to `Oc1nc2sc3c(c2c(O)c1-c1cccc(Oc2ccccc2)c1)CCCS3`, the half-maximal inhibitory concentration (IC50) with L cells is > 250000 nM. For the same molecule, the affinity at Glutamate NMDA receptor, expressed as Ki, was 37 nM.
